The source made the active and inactive calls. The rule behind the calls is not given here.
What was measured:
Medulloblastoma cell = assay: Antiproliferative activity against medulloblastoma cells derived from conditional patched knockout mouse after 48 hrs by [3H]-thymidine incorporation assay; assay type: functional
Summary of the method: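 Primary tumour cells from Math1-Cre;Ptc fl/fl medulloblastoma were isolated and cultured in vitro, then incubated with analogue for 48 h in a proliferation assay. GI50 is mean ± SEM of at least two separate experiments performed in triplicate.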

Mus musculus [1] = organism: Mus musculus; assay: Inhibition of Hedgehog signaling pathway in Sufu-deficient mouse C3H10T1/2 cells assessed as reduction in oxysterol-induced Gli1 mRNA expression at 1 uM after 24 hrs by q-PCR analysis
Mus musculus [2] = organism: Mus musculus; assay: Inhibition of Hedgehog signaling pathway in mouse C3H10T1/2 cells assessed as reduction in oxysterol-induced Gli1 mRNA expression at 1 uM after 24 hrs by q-PCR analysis relative to oxysterol alone; assay type: cell-based; parameters: scale not given: the % may be the effect or the level left
Summary of the method: (§1)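 Gli1 transcription was induced in C3H10T1/2 cells by co-treating with 20(S)-OHC and 22(S)-OHC (5 µM each) plus analogue for 24 h. Gli1 mRNA was quantified by qPCR and expressed as % of the oxysterol-only control (set to 100%). Data are mean ± SEM of at least two separate experiments run in triplicate.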

Mus musculus [3] = organism: Mus musculus; assay: Inhibition of Hedgehog signaling pathway in VDR-deficient mouse C3H10T1/2 cells assessed as change in CYP24A1 mRNA expression at 1 uM after 24 hrs by q-PCR analysis; parameters: scale not given: the % may be the effect or the level left
[4] = Half life in rat liver homogenates; assay type: ADME, tissue-based
Mus musculus [5] = organism: Mus musculus; assay: Inhibition of Hedgehog signaling pathway in Sufu-deficient mouse C3H10T1/2 cells assessed as change in CYP24A1 mRNA expression at 1 uM after 24 hrs by q-PCR analysis; parameters: scale not given: the % may be the effect or the level left
Mus musculus [6] = organism: Mus musculus; assay: Inhibition of Hedgehog signaling pathway in VDR-deficient mouse C3H10T1/2 cells assessed as reduction in oxysterol-induced Gli1 mRNA expression at 1 uM after 24 hrs by q-PCR analysis
[7] = target: T1, Vitamin D3 receptor (Mus musculus) (UniProt P48281); assay: Activation of VDR in mouse ASZ001 cells assessed as change in Cyp24A1 mRNA expression at 1 uM after 48 hrs by q-PCR analysis relative to control; assay type: cell-based
T1 sequence (whole entry): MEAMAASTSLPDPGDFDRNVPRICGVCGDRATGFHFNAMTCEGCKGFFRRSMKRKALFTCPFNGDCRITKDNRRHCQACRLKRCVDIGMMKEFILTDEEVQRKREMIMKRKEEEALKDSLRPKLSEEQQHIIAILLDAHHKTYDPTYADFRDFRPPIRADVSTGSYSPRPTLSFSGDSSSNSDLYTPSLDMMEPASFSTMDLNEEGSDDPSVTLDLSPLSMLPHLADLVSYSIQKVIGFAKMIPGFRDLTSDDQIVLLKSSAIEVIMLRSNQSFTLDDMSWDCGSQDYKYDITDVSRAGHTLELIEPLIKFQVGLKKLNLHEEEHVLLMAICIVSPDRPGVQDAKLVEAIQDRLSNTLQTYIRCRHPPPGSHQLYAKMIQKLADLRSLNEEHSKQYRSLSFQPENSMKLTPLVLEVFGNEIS

[8] = target: T1, Vitamin D3 receptor (Mus musculus); assay: Activation of VDR in mouse C3H10T1/2 cells assessed as change in Cyp24A1 mRNA expression at 5 uM after 24 hrs by q-PCR analysis relative to control; assay type: cell-based
[9] = target: T1, Vitamin D3 receptor (Mus musculus); assay: Activation of VDR in mouse C3H10T1/2 cells assessed as change in Cyp24A1 mRNA expression at 2.5 uM after 24 hrs by q-PCR analysis relative to control; assay type: cell-based
Vitamin D3 receptor = target: T2, Vitamin D3 receptor (Mus musculus, UniProt P48281); assay: Activation of VDR in mouse ASZ001 cells assessed as change in Cyp24A1 mRNA expression after 48 hrs by q-PCR analysis; assay type: cell-based
T2 sequence (P48281 whole entry): T1 sequence (whole entry)
Summary of the method: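 In ASZ001 cells, full dose-response Cyp24A1 mRNA measurement by qPCR was done relative to DMSO control (1.0). EC50 values are mean ± SEM of at least two separate experiments performed in triplicate.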

Mus musculus [10] = organism: Mus musculus; assay: Inhibition of Hedgehog signaling pathway in mouse C3H10T1/2 cells assessed as reduction in oxysterol-induced Gli1 mRNA expression at 2.5 uM after 24 hrs by q-PCR analysis relative to oxysterol alone; assay type: cell-based; summary of the method: as §1
[11] = Inhibition of Hedgehog signaling pathway in mouse ASZ001 cells assessed as reduction in […] Gli1 mRNA expression after 48 hrs by q-PCR analysis; assay type: cell-based; settings: ASZ001, 48 h
[12] = Inhibition of Hedgehog signaling pathway in mouse C3H10T1/2 cells assessed as reduction in oxysterol-induced Gli1 mRNA expression after 24 hrs by q-PCR analysis; assay type: cell-based; settings: C3H 10T1/2, 24 h

## C=C1/C(=C\C=C2/CCC[C@]3(C)[C@@H]([C@H](C)CCCC(C)(C)O)CC[C@@H]23)C[C@@H](O)C[C@@H]1O [CALCITRIOL]
Medulloblastoma cell
  GI50: 1400 nM
Mus musculus [1]
  inhibition: inactive
Mus musculus [2]
  Activity: 30%
Mus musculus [3]
  Activity: 530%
[4]
  half-life: > 2 h
Mus musculus [5]
  Activity: 590%
Mus musculus [6]
  inhibition: inactive
[7]
  Activity: > 30000%
[8]
  Activity: > 30000%

## C=C1CC[C@H](O)C/C1=C/C=C1\CCC[C@]2(C)[C@@H]([C@H](C)CCCC(C)(C)O)CC[C@@H]12 [CALCIFEDIOL ANHYDROUS]
[9]
  Activity: > 30000%
Vitamin D3 receptor
  EC50: 600 nM
[7]
  Activity: 11000%
Mus musculus [10]
  % Gli1 activity: 9.2%
[11]
  IC50: 500 nM
[12]
  IC50: 400 nM

— ChEMBL document CHEMBL4382241, “Synthesis and evaluation of third generation vitamin D3 analogues as inhibitors of Hedgehog signaling” (Eur J Med Chem, 2019)
